Screens: PubChem BioAssay, Broad Institute
This is a sample that favours compounds with a hit; in the whole collection about 2.9% have one here.
PglD DTNB: PglD (C. jejuni) enzyme inhibition. purified PglD enzyme, DTNB colorimetric CoA detection. inhibition, % at 12.5 µM. actives 0.098% (n = 360,000); in the data active = inhibition above about 16%, passing the limit was not always enough
rRNA inh HTS: inhibitors of bacterial rRNA selective over humanized ribosomes; E. coli WT GFP vs humanized-ribosome RFP mutants, fluorescence, 24 h; active compounds read low; DMSO median 0, no signal -100; GFP signal change (wild-type ribosome), % (concentration not given with the values); actives 1.6% (n = 350,000); AID 720706;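 active = significant combined selectivity score with lowered wild-type GFP, culture density cut under 30%, mutant RFP and density less affected; inactive = any of these conditions unmet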
Cneo AK release: Cryptococcus neoformans lysis via adenylate kinase release; C. neoformans lysis, adenylate kinase release luminescence, 4 h; normalised: neutral wells 0, clomiphene wells 100; lysis activity, % at 15 µM; actives 0.2% (n = 360,000);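 active = mean lysis activity across replicates of at least 80%, whatever share of replicates individually reach that level; inactive = mean lysis activity below 80%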
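Assay system: log-phase C. neoformans yeast / Quantity: yeast cell density of 5 × 10^6 cells/mL / Medium: fresh YPD growth medium / Compound: single dose / Timing: static 4 h at 37 °C with compound, 1 h detection / Measured by: adenylate kinase release luminescence / Read-out: lysis from increased AK signal / Benchmarks: Clomiphene as positive lysis control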
FGF22 binding: binders of recombinant human FGF22 by thermal shift; SYPRO orange fluorescence; percent of sucrose octasulfate shift, DMSO zero; activity (Tm shift, normalised), % at 9.99 µM; Q9HCT0; actives 1.5% (n = 340,000);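 active = mean Tm shift, scaled 0 neutral to 100 positive control, at about 1.3% or above, every replicate too, limit read from the data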
Target sequence (Q9HCT0 whole entry, looked up): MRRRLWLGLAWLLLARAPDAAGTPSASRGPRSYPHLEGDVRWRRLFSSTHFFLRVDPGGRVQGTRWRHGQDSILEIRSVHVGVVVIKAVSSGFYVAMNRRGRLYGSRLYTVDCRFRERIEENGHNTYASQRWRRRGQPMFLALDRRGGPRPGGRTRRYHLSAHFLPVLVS
Vif imaging: blocks HIV Vif function | HEK293T cells, Vif self-association by quenched fluorescence, imaging, 24 h | inhibition, % at 7.49 µM | actives 0.35% (n = 340,000); in the data active = inhibition above about 50%, passing the limit was not always enough
PGC1a acetyl inh: lowers PGC1a acetylation signal in U2OS cells | inhibition, % at 15.6 µM | AlphaScreen anti-acetyl-lysine; with virally co-expressed GCN5 acetyltransferase | AID 651687 | actives 0.17% (n = 350,000);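 active = every replicate shows inhibition of at least 40%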;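 note: 0% = neutral control wells and 100% = positive control wells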
* marks the source's active call; other numbers are inactive results.

How did Cc1ccccc1-n1ncc2c(SCC(=O)NC3CCCC3)ncnc21 do in these assays?
PglD DTNB: 2; rRNA inh HTS: 12; Cneo AK release: 0; FGF22 binding: 0; Vif imaging: -17; PGC1a acetyl inh: 2

How did Nc1ccc(C(=O)N/N=C/c2cn(Cc3ccccc3F)c3ccccc23)cc1 do in these assays?
PglD DTNB: 1; rRNA inh HTS: -8; Cneo AK release: -2; FGF22 binding: 0; Vif imaging: 0

What do the screens show for `COCC(=O)N(C)C[C@H]1Oc2cc(-c3ccccc3F)ccc2S(=O)(=O)N([C@@H](C)CO)C[C@@H]1C`?
PglD DTNB: -3; rRNA inh HTS: -3; Cneo AK release: -2; FGF22 binding: 0; PGC1a acetyl inh: 7

Results for O=C(CNC(=O)c1ccc(S(=O)(=O)N2CCCC2)cc1)N/N=C/c1ccccc1 ?
PglD DTNB: 1; Cneo AK release: 9; Vif imaging: 11; PGC1a acetyl inh: -7

What do the screens show for `COc1ccc2c3c(n(C)c2c1)[C@H](CO)N(C(=O)c1cccc(F)c1)CC31CN(CC2CC2)C1`?
rRNA inh HTS: 0; FGF22 binding: 0; PGC1a acetyl inh: -11

Results for NS(=O)(=O)c1ccc(CCNC(=O)CN2CCN(c3ccccc3F)CC2)cc1 ?
rRNA inh HTS: 1; FGF22 binding: 0; Vif imaging: -3

Results for O=C(Oc1cccc(OC(=O)c2ccco2)c1)c1ccco1 ?
PglD DTNB: 0; rRNA inh HTS: -23*; Cneo AK release: 0; FGF22 binding: 0; Vif imaging: -4; PGC1a acetyl inh: 2

What do the screens show for `COc1ccc(S(=O)(=O)N(C)C[C@@H]2Oc3c(NC(=O)Nc4ccc5c(c4)OCO5)cccc3C(=O)N([C@H](C)CO)C[C@H]2C)cc1`?
PglD DTNB: 0; rRNA inh HTS: -3; Cneo AK release: 30; FGF22 binding: 0; PGC1a acetyl inh: 15

What do the screens show for `CCS(=O)(=O)N[C@H]1C=C[C@H](CC(=O)NCc2ccc(F)cc2)O[C@H]1CO`?
PglD DTNB: 0; rRNA inh HTS: 4; Cneo AK release: 28; FGF22 binding: 0; PGC1a acetyl inh: 11

Results for CN1CCN(C(=O)c2cc3ccccc3oc2=O)CC1 ?
PglD DTNB: 3; Cneo AK release: 0; PGC1a acetyl inh: 7

How did O=C(COc1ccc(C(=O)NCc2cccnc2)cc1)Nc1cccc(C(F)(F)F)c1 do in these assays?
PglD DTNB: 2; rRNA inh HTS: -23*; Cneo AK release: 1; FGF22 binding: 0

Results for Cc1ccc(-c2n[nH]c(=S)n2/N=C/c2cccn2C)cc1 ?
Vif imaging: -5; PGC1a acetyl inh: 50*

What do the screens show for `Cc1ccc(S(=O)(=O)N2CCCCC2)cc1NC(=O)COC(=O)C1CC2C=CC1C2` (stereo not drawn)?
PglD DTNB: -6; Cneo AK release: 2; Vif imaging: -13; PGC1a acetyl inh: 11

Results for C[C@@H]1CN([C@@H](C)CO)C(=O)Cc2cc(NC(=O)Cn3cnnn3)ccc2O[C@H]1CN(C)Cc1ccc(-c2ccccc2)cc1 ?
PglD DTNB: -1; rRNA inh HTS: -39; Cneo AK release: 2; FGF22 binding: 0; PGC1a acetyl inh: -4

How did CC12C=CC3(O1)C(C(=O)N1CCCOC13)C2C(=O)O (stereo not drawn) do in these assays?
PglD DTNB: -3; rRNA inh HTS: 19; Cneo AK release: 0; FGF22 binding: 43*; Vif imaging: inconclusive; PGC1a acetyl inh: -8

Results for COC(=O)C1SCC2C(=O)N(Cc3ccccc3)CC(=O)N21 (stereo not drawn) ?
rRNA inh HTS: 23; FGF22 binding: 43*; Vif imaging: 3; PGC1a acetyl inh: -3

How did COc1cc(NC(=O)CCCOc2ccc(Cl)cc2Cl)c(C(=O)O)cc1OC do in these assays?
PglD DTNB: 1; rRNA inh HTS: -31*; Cneo AK release: -1; FGF22 binding: 0; Vif imaging: -2; PGC1a acetyl inh: 2

Results for CCS(=O)(=O)NCC[C@@H]1CC[C@@H](NC(=O)C2CC2)[C@@H](CO)O1 ?
rRNA inh HTS: 1; PGC1a acetyl inh: 6
